Results as given in PMC8963331 (Toxicological Sciences, 2022).
“Also recorded” adds a separate entry of the source. Read-outs that look alike come from different tables or passages of the source. Marks after values point to notes of the source that are not given here.

What was measured:
humans = details: QD, ref Sandborn et al., 2020, cited from earlier work
[1] = Rabbit EFD study: maternal and fetal plasma toxicokinetics; type: in vivo
[2] = test system: JAK1, JAK2, JAK3, and TYK2; assay: Human cellular JAK IC50; type: cell-based; details: corrected with human plasma protein binding of 85.4%
mouse colitis model = details: ref Sandborn et al., 2020; cited from earlier work
[3] = test system: Crl:CD Sprague Dawley (SD) rats; assay: Rat fertility and early embryonic development; type: in vivo; details: for Fertility index / Mating index / Pregnancy rate / Females mated: rat FEED; for Females mated: 22 females paired
[4] = Rat fertility and early embryonic development; type: in vivo; details: both, Sprague-Dawley (Crl:CD), rat, in vivo, oral
Time-mated female rats = assay: Rat embryo–fetal development; type: in vivo; details: for Corpora lutea (mean ± SD) / Implantation sites (mean ± SD) / Preimplantation loss (mean ± SD) / Total resorptions (mean ± SD) / Females with live fetuses / Pregnant females: rat EFD; for Females with live fetuses / Pregnant females: 22 total females
Outline: (§1)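 Time-mated female Crl:CD Sprague Dawley rats, 10–12 weeks old at dosing start, gavaged daily (10 ml/kg) with 0 (vehicle), 30, 100 or 1000 mg/kg/day test compound on GDs 6–17; n = 22/group plus a toxicokinetic group. Cesarean-section counts: corpora lutea, implantation sites, preimplantation loss, resorptions. Fetuses weighed and checked for external, visceral and skeletal (Alizarin Red S, after evisceration) abnormalities. Fetal weights compared by ANCOVA/Dunnett with litter size as covariate.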

[5] = Rat embryo–fetal development; type: in vivo; details: female, rat, in vivo, oral
Outline: as §1

[6] = Dog 4-, 13-, 39-week repeat-dose general toxicity studies; type: in vivo; details: both, beagle, dog, in vivo, oral
beagle dogs = assay: as above; type: in vivo
[7] = test system: JAK1, JAK2, JAK3, and TYK2; details: ref Sandborn et al., 2020; cited from earlier work
[8] = mice; 10 mg/kg oral; ref Sandborn et al., 2020; cited from earlier work
[9] = Exposure comparisons stated jointly for several nonclinical species; type: in vivo, rat, dog, rabbit
[10] = test system: Time-mated female rabbits; assay: Rabbit embryo–fetal development; type: in vivo; details: for Corpora lutea (mean ± SD) / Implantation sites (mean ± SD) / Preimplantation loss (mean ± SD) / Total resorptions (mean ± SD) / Females with live fetuses / Pregnant females: rabbit EFD; for Females with live fetuses / Pregnant females: 22 total females
Outline: (§2)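 Time-mated female rabbits, 6–8 months old at dosing start, gavaged daily (10 ml/kg) with vehicle or 10, 30 or 60 mg/kg/day test compound over GDs 7–19; n = 22/group plus a toxicokinetic group. Cesarean-section endpoints: corpora lutea, implantation sites, preimplantation loss, resorptions. Fetuses weighed and examined externally, viscerally and, after evisceration and Alizarin Red S staining, skeletally. Fetal weights analysed by ANCOVA with Dunnett's test, litter size as covariate.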

[11] = Rabbit embryo–fetal development; type: in vivo; details: female, rabbit, in vivo, oral
Outline: as §2

[12] = maternal rabbit, GD 19, 30 and 60 mg/kg/day
[13] = dog, 39-week study, 100 mg/kg/day
[14] = dog, 39-week study, 100 mg/kg/day, reversible
[15] = dog, 39-week study, 30 and 100 mg/kg/day

## Cc1cc(Nc2cc3ncccc3c(N[C@@H]3C[C@H]4CC[C@@H](C3)N4CCC#N)n2)n[nH]1 [izencitinib, Izencitinib]
humans; phase 1b, ulcerative colitis patients
  dose up to which well tolerated: 270 mg
humans; phase 1 single ascending dose
  dose up to which well tolerated: 1000 mg
[1]; maternal rabbit, 10 mg/kg/day
  plasma Cave:protein-corrected JAK IC50 ratio: < 1 ×
  plasma Cave:uncorrected JAK IC50 ratio: < 1 ×
[1]; maternal rabbit, GD 7, 10 mg/kg/day oral
  Mean Cave: 0.365 ng/mL
[1]; maternal rabbit, GD 7, 30 mg/kg/day oral
  Mean Cave: 3.28 ng/mL
[1]; maternal rabbit, GD 7, 60 mg/kg/day oral
  Mean Cave: 21.8 ng/mL
[1]; maternal rabbit, GD 19, 10 mg/kg/day oral
  Mean Cave: 0.754 ng/mL
[1]; maternal rabbit, GD 19, 30 mg/kg/day
  plasma Cave:uncorrected JAK IC50 ratio: 1 ×
[1]; maternal rabbit, GD 19, 30 mg/kg/day oral
  Mean Cave: 18.7 ng/mL
[1]; maternal rabbit, GD 19, 60 mg/kg/day
  plasma Cave:uncorrected JAK IC50 ratio: 6 ×
[1]; maternal rabbit, GD 19, 60 mg/kg/day oral
  Mean Cave: 76.7 ng/mL
[1]; [12]
  plasma Cave:protein-corrected JAK IC50 ratios: < 1 ×
  time at supratherapeutic plasma levels: 6 to 9 h
[1]; rabbit EFD study, 60 mg/kg/day, vs human 300 mg QD
  nonclinical:clinical AUC ratio at the NOAEL: 33 fold
[1]; rabbit fetuses, undetectable, limit of quantitation
  fetal plasma concentrations, all other samples: < 1 ng/mL
[1]; rabbit, fetal plasma, oral, 60 mg/kg/day
  concentration at 3 h: 1.55 ng/mL
[2]
  human cellular JAK IC50 range, human plasma protein binding corrected: 0.08718 to 0.5501 µg/mL
Mouse colitis model
  JAK inhibitor-associated splenic natural killer (NK) cell reductions: spared
[3]; 30 mg/kg/day oral
  Fertility index: 90.9%
  Mating index: 100.0%
  Pregnancy rate: 90.9%
  Females mated: 22 n
[3]; 100 mg/kg/day oral
  Females mated: 21 n
[3]; 1000 mg/kg/day oral
  Fertility index: 95.2%
  Mating index: 95.5%
  Pregnancy rate: 90.9%
  Females mated: 21 n
[3]; rat, up to 1000 mg/kg/day
  effect on male or female fertility: did not affect; also recorded: No effects
[4]
  NOAEL: 1000 mg/kg/day
Time-mated female rats; 30 mg/kg/day oral GDs 6–17
  Corpora lutea (mean ± SD): 14 ± 2.0
  Implantation sites (mean ± SD): 14 ± 2.0
  Preimplantation loss (mean ± SD): 1.0 ± 0.9
  Total resorptions (mean ± SD): 0 ± 0.6
  Females with live fetuses: 22
  Pregnant females: 22
Time-mated female rats; 100 mg/kg/day oral GDs 6–17
  Corpora lutea (mean ± SD): 14 ± 2.3
  Implantation sites (mean ± SD): 13 ± 1.8
  Preimplantation loss (mean ± SD): 1.0 ± 1.2
  Total resorptions (mean ± SD): 0 ± 0.7
  Females with live fetuses: 22
  Pregnant females: 22
Time-mated female rats; 1000 mg/kg/day oral GDs 6–17
  Corpora lutea (mean ± SD): 14 ± 1.7
  Implantation sites (mean ± SD): 13 ± 1.9
  Preimplantation loss (mean ± SD): 1.0 ± 1.0
  Total resorptions (mean ± SD): 0 ± 1.1
  Females with live fetuses: 22
  Pregnant females: 22
Time-mated female rats; rat, all doses
  effects on cesarean section parameters: no effects
  fetal external, visceral, or skeletal malformations: no observations
[5]
  NOAEL: 1000 mg/kg/day
[6]
  NOAEL at 39 weeks: 30 mg/kg/day
Beagle dogs; all dog studies
  effects on ophthalmology, electrocardiography, food consumption, urinalysis: No effects
Beagle dogs; dog 4-week study, 300 mg/kg/day, after 12–13 days
  tolerability: not tolerated
Beagle dogs; dog 4-week study, 300/100 mg/kg/day, days 18 and 19
  early euthanasia: 3 dogs
Beagle dogs; dog 39-week study, 100 mg/kg/day, at 25–26 weeks, skin observations
  early euthanasia: 2 dogs
Beagle dogs; dog repeat-dose studies, up to highest tested doses
  organ weights and microscopic findings in male reproductive tissues: no microscopic findings
Beagle dogs; dog repeat-dose toxicity studies, any dose
  effects on lipid levels: no effects
Beagle dogs; dog, 4- and 13-week studies
  dose with decreased hematopoietic and lymphoid cellularity (microscopic): ≥ 100 mg/kg/day
Beagle dogs; dog, 4- and 13-week studies, 100 mg/kg/day, reversible
  red blood cell parameters, change: 0.82–0.85 ×
Beagle dogs; dog, 4- and 13-week studies, any dose
  changes in reticulocyte levels: No changes
Beagle dogs; dog, 4 weeks
  no observed adverse effect level: 30^c mg/kg/day
Beagle dogs; dog, 4 weeks, end of dosing phase
  effects on white blood cell parameters: No significant effects
Beagle dogs; dog, 13- and 39-week studies, 100 mg/kg/day
  fibrinogen levels, change: 1.3–1.4 ×
Beagle dogs; dog, 13 weeks
  effects on white blood cell, lymphocyte, or neutrophil counts: No izencitinib-related effects
  no observed adverse effect level: 30^c mg/kg/day
Beagle dogs; dog, 13 weeks, 100 mg/kg/day, reversible
  platelets, change: 1.5 ×
Beagle dogs; dog, 39-week study
  dose with decreased hematopoietic and lymphoid cellularity (microscopic): ≥ 30 mg/kg/day
Beagle dogs; [13]
  red blood cell parameters, change: 0.76–0.79 ×
  tolerability: not tolerated
Beagle dogs; dog, 39-week study, 100 mg/kg/day, after recovery
  hemoglobin levels, change: 0.87 ×
Beagle dogs; dog, 39-week study, 100 mg/kg/day, recovery animals
  white blood cell counts, change: 1.3 ×
Beagle dogs; [14]
  helper T cells (immunophenotyping), change: 0.71 ×
  lymphocyte counts, change: 0.70 ×
  total T cells (immunophenotyping), change: 0.71 ×
  total lymphocytes (immunophenotyping), change: 0.70 ×
Beagle dogs; dog, 39-week study, 100 mg/kg/day, without reversibility in 4-week recovery
  B cells (immunophenotyping), change: 0.59 ×
Beagle dogs; [15]
  neutrophils, change: 1.3–1.5 ×
  platelets, change: 1.3–2.2 ×
Beagle dogs; dog, 39-week study, 30 and 100 mg/kg/day, after recovery
  hematocrit, change: 0.90–0.92 ×
Beagle dogs; dog, 39-week study, 30 and 100 mg/kg/day, reversible
  reticulocytes, change: 0.45–0.51 ×
Beagle dogs; dog, 39 weeks, 30 mg/kg/day
  red blood cell parameters, change: 0.90–0.91 ×
Beagle dogs; dog, 39 weeks, 30 mg/kg/day, end of dosing phase
  white blood cell counts, change: 1.2 ×
Beagle dogs; dog, any dose, 3 studies
  effects on prothrombin time or activated partial thromboplastin time: No effects
Beagle dogs; dog, up to 100 mg/kg/day, all 3 studies
  microscopic findings in GI tissues: no adverse microscopic findings
[7]
  human cellular JAK IC50 range, uncorrected: 0.01273 to 0.08031 µg/mL
[8]
  colon:plasma AUC ratio: 3883
[9]; rat and dog general toxicity studies, each study, vs human 300 mg QD
  nonclinical:clinical systemic exposure (AUC) ratio at the NOAEL dose: 6- to 18 fold
[9]; rat and rabbit EFD studies
  fetal exposure: negligible
  maternal plasma Cave:JAK IC50 ratio: 2–6 ×
[9]; rat and rabbit EFD, highest dose tested
  Cave:uncorrected IC50 ratio: ≥ 2 ×
[10]; rabbit
  effects on fetal parameters: no effects
[10]; 10 mg/kg/day oral GDs 7–19
  Corpora lutea (mean ± SD): 10 ± 1.7
  Implantation sites (mean ± SD): 10 ± 1.6
  Preimplantation loss (mean ± SD): 1.0 ± 0.8
  Total resorptions (mean ± SD): 0 ± 0.4
  Females with live fetuses: 20
  Pregnant females: 22
[10]; 30 mg/kg/day oral GDs 7–19
  Corpora lutea (mean ± SD): 11 ± 2.0
  Implantation sites (mean ± SD): 10 ± 1.9
  Preimplantation loss (mean ± SD): 1.0 ± 0.9
  Total resorptions (mean ± SD): 0 ± 0.4
  Females with live fetuses: 21
  Pregnant females: 21
[10]; 60 mg/kg/day oral GDs 7–19
  Corpora lutea (mean ± SD): 11 ± 2.3
  Implantation sites (mean ± SD): 10 ± 2.8
  Preimplantation loss (mean ± SD): 1.0 ± 1.5
  Total resorptions (mean ± SD): 1 ± 1.6
  Females with live fetuses: 21
  Pregnant females: 22
[10]; rabbit, any dose
  effects on cesarean section parameters: no adverse effects
[10]; rabbit, up to 60 mg/kg/day
  tolerability: well tolerated
[11]
  NOAEL: 60 mg/kg/day
